Data as given in ChEMBL document CHEMBL4513216, “Probing the Open Global Health Chemical Diversity Library for Multistage-Active Starting Points for Next-Generation Antimalarials” (ACS Infect Dis, 2020).

assay: Toxicity liver stage against HepG2, at 10uM; assay type: cell-based; parameters: test concentration 10 uM, cell line HepG2-A16-CD81EGFP; details: human, HepG2-A16-CD81EGFP cells; read-out: INHIBITION
Outline: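 Uninfected HepG2-A16-CD81EGFP cells, 3 × 10^3 per well, 1536-well, plated on prespotted compound at 10 μM final, parasite-free screening media added to match infected plates; puromycin 10 μM positive, DMSO 0.5% negative; run in parallel with 48 h PbLuc assay at 37 °C, 5% CO2; viability by CellTiter-Glo luminescence, normalized to controls.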

Row | SMILES | cytotoxicity at 10 µM [%]
1 | O=c1ncn(-c2cccc(F)c2)c2ncccc12 | 4.19
2 | O=C1NC[C@H]2CN(Cc3ccnc4ccccc34)CCN12 | -3.66
3 | CC(C)(C)c1coc([C@@H]2COCCN2CC2CC2)n1 | -10.1
4 | CN(C)CCNCC1CCOC(C)(C)C1 (configuration not stated) | -9.35
5 | CNC(=O)c1nc(COc2c(C)occc2=O)no1 | 3.08
6 | CC(C)c1nc2oc(C(=O)N3CCOCC3)c(N)c2c2c1CCCC2 | -3.71
7 | CCc1c(C)sc2c1c(N)nc(=O)n2CCCN(C)C | 2.06
8 | O=C(NCc1ccc(F)cc1)NCC(O)(c1cccs1)C1CC1 (configuration not stated) | -1.13
9 | COC(=O)c1ccc(S(=O)(=O)NCC(O)c2sccc2C)cc1 (configuration not stated) | 2.16
10 | CS(=O)(=O)N1CCN(c2cnnc(N3CCCC3)c2)CC1 | 2.24
11 | Cn1ccc(CN2CCCC23CCNCC3)n1 | 4.86
12 | CCS(=O)(=O)N1CCOC2(CCCN(c3ncc(F)cn3)C2)C1 (configuration not stated) | 5.86
13 | COC[C@]12COC[C@H]1CN(C(=O)C1CCSCC1)C2 | 2.2
14 | COc1cc(N2CCn3cc(CNc4ccccn4)nc3C2)ncn1 | 13.1
15 | Cc1csc(CN2CC[C@H]3C[C@@H](c4nc(C)no4)O[C@@H]3C2)n1 | 3.8
16 | Cc1oncc1C(=O)N1CCCc2c(C#N)nn(C)c2C1 | -134
17 | Cc1cc(C)cc(N2CC(c3nnc(N)s3)CC2=O)c1 (configuration not stated) | 4.29
18 | CC1CCN(C(=O)c2ccn(COc3ccc(F)cc3)n2)CC1 | -9.38
19 | Cc1cc(-c2cnc(N(C)C)nc2C2CCCCN2C(=O)C2CC2)on1 (configuration not stated) | 0.095
20 | CCc1nnc(Nc2cc(C)nc(C3CCN(c4ncccn4)C3)n2)s1 (configuration not stated) | 3.07
21 | Fc1cccc(CN2CCC(c3noc(-c4cnccn4)n3)CC2)c1F | -1.37
22 | NC(=O)CN1CCC(c2cccc(Oc3ccccc3)n2)CC1 | -4.72
23 | CC(C)N(C)CC(=O)Nc1nccn1Cc1ccccc1Cl | 0.0646

Row | SMILES | cytotoxicity at 10 µM [%]
24 | CCn1ccnc1CN1CCCN(C(=O)c2ccc(C#N)cc2)CC1 | -6.96
25 | CC(O)CCN(C)C(=O)Nc1ccc(Br)cc1 (configuration not stated) | -2.1
26 | COc1cc(C#N)ccc1OCCN1CCC(n2ccnc2)CC1 | 2.75
27 | Cc1ccccc1C(C)NC(=O)Cc1c(C)nc2cc(=O)[nH]n2c1C (configuration not stated) | 10.8
28 | NC(=O)CNC(c1ccccc1)c1ccc(OC(F)F)cc1 (configuration not stated) | 58.2
29 | CCCOc1ccc(CCC(=O)Nc2nonc2C)cc1 | -7.24
30 | Cc1nn(C)c(C)c1C1CCCN1C(=O)c1cc(C(N)=O)cs1 (configuration not stated) | -2.53
31 | CC(=O)NCCNC(=O)NCc1ccc(-n2ccc(C(F)(F)F)n2)cc1 | -6
32 | COC(=O)c1ccc(NC(C)c2ccc3c(c2)NC(=O)CO3)nn1 (configuration not stated) | -4.75
33 | Cc1nnc(CN(C)CC(=O)N2CCCC(C(F)(F)F)C2)n1C (configuration not stated) | 4.49
34 | CC(Cc1c(F)cccc1F)NC(=O)CSCC(N)=O (configuration not stated) | -6.37
35 | COCc1nc(C)cc(Nc2ccc3c(c2)CC(=O)N3)n1 | 1.41
36 | O=C(c1ccc(-n2cncn2)cc1)N1CCN(c2cnccn2)CC1 | 2.45
37 | O=C(NCc1ccccc1CO)Nc1ccc2c(c1)CCO2 | 11.4
38 | CCN1CCN(C(C)CNC(=O)Nc2nnc(C(C)C)s2)CC1 (configuration not stated) | 1.06
39 | Cc1ccccc1-n1cnnc1SCCOCC1CCCO1 (configuration not stated) | -3.73
40 | NCC1(c2cccc(C(F)(F)F)c2)CCCC1 | -5.7
41 | Cc1cnn(CC2CN(CCCS(C)(=O)=O)CCO2)c1 (configuration not stated) | -2.45
42 | CC(C)(C)c1nnc(CNc2c(F)cccc2-n2cccn2)o1 | -8.25
43 | CCn1c(C)cc(C(=O)N2CCCC(n3ccnc3C)C2)c1C (configuration not stated) | -1.51
44 | N#CCCCOc1cccnc1NC(=O)CCC1CCCC1 | -2.08
45 | CCc1ccc(C(=O)N2CCCC2c2c(C)nn(C)c2OC)o1 (configuration not stated) | 6.16
46 | CCc1nc(CN(C)C(=O)NC(C)c2cccc(NC(C)=O)c2)cs1 (configuration not stated) | -4.85

Row | SMILES | cytotoxicity at 10 µM [%]
47 | COc1ccc(Nc2cc(C)nc(C)n2)cc1N1CCCC1=O | -2.19
48 | COc1cccc(F)c1C(C)NC(=O)NCCc1ccc(C)nc1 (configuration not stated) | -2.13
49 | Cc1cc(C(=O)NC2(C#N)CCSCC2)n(C)n1 | 22.1
50 | CCOCc1ccccc1CNc1ccc2nncn2n1 | 0.84
51 | Cn1cc(C(C)(O)CNC(=O)c2cc(Br)cn2C)cn1 (configuration not stated) | -51.1
52 | O=C(c1cccc2[nH]ccc12)N1CCC2(CCOC2)C1 (configuration not stated) | -151
53 | Cn1cc(S(=O)(=O)Nc2c(F)cccc2N2CCCC2)cn1 | -4.24
54 | CCc1n[nH]c(C2CN(Cc3ncc(CC)o3)CCO2)n1 (configuration not stated) | -9.79
55 | NC(=O)c1ccc(C(=O)N(Cc2ccc(O)cc2)CC2CC2)cc1 | 8.19
56 | CCn1cnnc1CNC(=O)C1CCCN(Cc2cccc(F)c2)C1 (configuration not stated) | 3.5
57 | Cc1c(Cl)ccc2ccc(NC(CO)CO)nc12 | -7.78
58 | Cc1ccc(Cl)c2ccc(NC(CO)CO)nc12 | -12.1
59 | COc1c(CNCCC(=O)Nc2cccc(C)n2)c(C(C)C)nn1C | -1.17
60 | COCCC1(CNC(=O)NCC2CCCN(C)C2)CCC1 (configuration not stated) | -1.11
61 | O=C(CNc1ccc(OC2CCOC2)cc1)NCc1ccco1 (configuration not stated) | 5.03
62 | Cc1c(C(=O)NCCCS(C)(=O)=O)cccc1-c1ccccn1 | 4.83
63 | CC(NC(=O)NCc1cccnc1N(C)C)c1ccc(F)cc1 (configuration not stated) | -1.19
64 | CS(=O)(=O)N1CCC(Nc2ccc(C#N)c(C(F)(F)F)c2)CC1 | 6.85
65 | CN(CCn1cccn1)S(=O)(=O)c1cccc(Cl)c1C#N | 3.45
66 | CCN(CC(=O)NC)C(=O)Cc1nc(-c2ccco2)oc1C | 22.8
67 | COc1cccc(N2CC3(CCN(C(=O)NC(C)C)C3)CC2=O)c1 (configuration not stated) | 3.52
68 | O=C(c1cccc(-c2ncc[nH]2)c1)N1CC[C@H](CO)[C@@H](O)C1 | -0.462
69 | COc1ccc2[nH]nc(CN3CCC(C(C)N4CCCC4)CC3)c2c1 (configuration not stated) | -4.13

Row | SMILES | cytotoxicity at 10 µM [%]
70 | Cc1nc(N2CCC(C(O)c3nccn3C)CC2)c2cccnc2n1 (configuration not stated) | 1.46
71 | Cc1nc[nH]c1C(=O)N1CCC2(CN(C)C(=O)O2)C1 (configuration not stated) | 2.99
72 | O=C(NCCc1ccncc1)c1ccc(N2CCOCC2)cc1 | -5.08
73 | CC(O)CN1CCc2[nH]nc(C(c3ccccc3)c3ccccc3)c2C1 (configuration not stated) | -0.481
74 | CC(C)n1ccnc1C1CCN(C(=O)c2ccccc2N(C)C)CC1 | 4.67
75 | CNc1ncccc1C(=O)N1CCN(Cc2ccc(C)cc2)C(=O)C1C (configuration not stated) | 5.67
76 | C=Cc1cccc(CN2C[C@@H](CN(C)CC)[C@@H](CO)C2)c1 | -6.63
77 | CN(C)S(=O)(=O)N1CCN(CC2CCOc3ccccc3C2)CC1 (configuration not stated) | -0.529
78 | COc1ccc(F)cc1-c1nc2c([nH]1)c(C1CC1)nn2C | -2.18
79 | CN(C)C(=O)N1CCN(CCCc2ccccc2)[C@H]2CS(=O)(=O)C[C@H]21 | -5.18
80 | OC1(CNCCc2nc3c(s2)CCCC3)CNCCOC1 (configuration not stated) | 17.4
81 | COc1cccc2c1OCC(C(=O)N1CCN(S(C)(=O)=O)CC1)C2 (configuration not stated) | -7.23
82 | CC[C@@]1(O)CCN(C(=O)c2ccsc2)C[C@H]1O | -9.35
83 | CCc1nc(C2CCCN2CC(=O)Nc2nnc(C)s2)no1 (configuration not stated) | -1.73
84 | COC(=O)c1cccn1C1CCN(C(=O)c2ccc(C)[nH]c2=O)CC1 | -3.78
85 | CNC(=O)c1ccc(C(=O)N2CCCC(n3nc(C)cc3C)C2)cn1 (configuration not stated) | -5.61
86 | CCCc1n[nH]c(C2CN(C(=O)c3cccc4cn[nH]c34)CCO2)n1 (configuration not stated) | -4.81
87 | CCOc1cc(C(=O)N2CCCC(n3nc(C)nc3C)C2)ccn1 (configuration not stated) | -5.99
88 | Cc1ccc(C(=O)N(C)Cc2ccc3c(c2)OCCO3)c(=O)[nH]1 | -9.24
89 | CN1CCCC1CNC(=O)CCOc1ccc(Cl)cc1 (configuration not stated) | -4.31
90 | CC(C)c1noc(CCCC(=O)N2CCN(S(C)(=O)=O)CC2)n1 | -15.7
91 | COc1c(C2CCCN2Cc2cccc(C(N)=O)c2)c(C)nn1C (configuration not stated) | -8.18
92 | Cc1cnc(CN2CCCC2c2cnn(C)c2)cn1 (configuration not stated) | 0.35

Row | SMILES | cytotoxicity at 10 µM [%]
93 | O=C(CN1CCC(c2ccnn2CCO)CC1)NC1CCCC1 | -6.64
94 | Cc1ccc(NC2CCN(C(=O)c3cc4c(s3)CCC4)CC2)nn1 | -3.48
95 | CCc1noc(C(C)N2CCN(S(=O)(=O)N3CCCC3)CC2)n1 (configuration not stated) | -0.252
96 | Cc1cnn(CC(C)NCc2ccc(OCc3cscn3)cc2)c1 (configuration not stated) | -9.35
97 | CCC(O)CN1CCN(C(=O)c2ccc(Cn3cccc3)cc2)CC1 (configuration not stated) | -6.54
98 | CCN(Cc1ccc2c(c1)OCO2)C(=O)NC(C)Cn1cccn1 (configuration not stated) | -2.5
99 | NC(=O)c1cc(NC(=O)NCCc2cc(F)cc(F)c2)ccc1F | -9.58
100 | Cn1cnnc1C1CCCN(C(=O)NCc2ccc3c(c2)OCO3)C1 (configuration not stated) | -1.9
101 | Cc1cc(CN(C)C(=O)C2CCS(=O)(=O)C2)no1 (configuration not stated) | 0.746
102 | CC(C)C(=O)N1CCc2c(CN(C)Cc3ccco3)cncc2C1 | -5.69
103 | O=C([C@H]1CC[C@@H]2[C@@H](CCN2Cc2ccc(F)cc2)O1)N1CCCO1 | 3.74
104 | Cc1nc(-c2cc(C(=O)NCCN3CCOCC3)c3ccccn23)cs1 | 3.59
105 | O=C(NCCc1ccncc1)[C@H]1CC[C@@H]2[C@@H](CCN2CC2CC2)O1 | 0.545
106 | COC[C@@H]1CCC[C@]12CN(Cc1cccc(C)n1)CCO2 | 5.53
107 | COc1ccccc1OCCNCc1c(C)nn(C)c1N(C)C | -2.9
108 | Fc1ccc(CN2CCC3(CCCN(c4nncs4)C3)C2)cc1 (configuration not stated) | -141
109 | COCC(=O)N1C[C@@H]2CCCO[C@@H]2[C@H](N(C)Cc2ccco2)C1 | -0.704
110 | Cc1n[nH]cc1CNCC1(c2cccc(F)c2)CCOCC1 | 6.48
111 | O=S(=O)(C1CC1)N1CCC2(CCN(Cc3nccs3)CC2)CC1 | 7.67
112 | CN(C)C(=O)COC[C@H]1CC[C@@H]2[C@@H](CCN2Cc2ccco2)O1 | -160
